Experimental data: ChEMBL document CHEMBL1250508, “Synthesis and cytotoxic potency of novel tris(1-alkylindol-3-yl)methylium salts: role of N-alkyl substituents” (Bioorg Med Chem, 2010)
Activity calls are given as the source filed them. The calls are words filed in the database; no cut-off is given here.

What was measured:
HCT-116 [1] = experiment: Cytotoxicity against human HCT116 cells after 72 hrs by MTT assay; type: functional, cell-based; details: HCT-116, 72 h
In short: (§1)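 Tumour lines were grown in DMEM with 5% fetal calf serum, 2 mM L-glutamine, penicillin and streptomycin at 37 °C, 5% CO2, and used in log phase. 5×10^3 cells per well were exposed to serial concentrations (each in triplicate; 10 mM DMSO stocks diluted in water) or 0.1% DMSO for 72 h. MTT was added for 2 h, formazan dissolved in DMSO, and A540 read. IC50 was taken at 50% viability versus vehicle.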

K562 = experiment: Cytotoxicity against human K562 cells after 72 hrs by MTT assay; type: functional, cell-based; details: K562, 72 h; in short: as §1
Jurkat = experiment: Cytotoxicity against human Jurkat cells after 72 hrs by MTT assay; type: functional, cell-based; in short: as §1
SK-BR-3 = experiment: Cytotoxicity against human SK-BR-3 cells after 72 hrs by MTT assay; type: functional, cell-based; in short: as §1
HCT-116 [2] = experiment: Induction of apoptosis in human HCT116 cells assessed as increase of hypodiploid nuclei at sub-G1 phase at 1 uM after 24 to 48 hrs […] by flow cytometry; type: functional, cell-based
In short: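 HCT116 cells were seeded at 5×10^4 per well overnight, then exposed to 1 µM for 24–48 h at 37 °C with drug-free controls. Cells were washed in cold saline and lysed in 0.1% sodium citrate, 0.3% NP-40, 50 µg/ml RNase A and 10 µg/ml propidium iodide. Flow cytometry on FL2 gave the percentage of hypodiploid (sub-G1) nuclei.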

SK-OV-3 = experiment: Cytotoxicity against human SKOV3 cells after 72 hrs by MTT assay; type: functional, cell-based; in short: as §1
HCT-116 [3] = experiment: Induction of apoptosis in human HCT116 cells assessed as internucleosomal DNA fragmentation at 1 uM after 24 to 48 hrs by agarose gel by electrophoresis; type: functional, cell-based
In short: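 HCT116 cells were seeded at 5×10^4 per well overnight and treated with 1 µM for 24–48 h, with drug-free controls. Cells were lysed for 30 min on ice in 350 mM NaCl, 20 mM Tris-HCl pH 7.4, 2 mM MgCl2, 1 mM DTT and 0.5% NP-40. DNA was phenol-chloroform extracted, ethanol/sodium acetate precipitated, and run on a 1% agarose gel.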

MCF7 = experiment: Cytotoxicity against human MCF7 cells after 72 hrs by MTT assay; type: functional, cell-based; in short: as §1
Fem-X = experiment: Cytotoxicity against human Fem-X cells after 72 hrs by MTT assay; type: functional, cell-based; in short: as §1
HCT-116 [4] = experiment: Induction of apoptosis in p53 deficient human HCT116 cells at 1 uM after 24 to 48 hrs using Annexin V-FITC staining by flow cytometry; type: functional, cell-based
HCT-116 [5] = experiment: Induction of apoptosis in human HCT116 cells assessed as loss of DNA integrity at 1 uM after 24 to 48 hrs using Annexin V-FITC staining by flow cytometry; type: functional, cell-based
PBL = experiment: Cytotoxicity against human PBL cells after 72 hrs by MTT assay; type: cell-based
In short: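 Lymphocytes were freshly isolated from peripheral blood of four healthy donors and pooled. 5×10^3 cells per well were treated with increasing concentrations in triplicate (DMSO stocks diluted in water) or 0.1% DMSO vehicle for 72 h. MTT was added for 2 h, then formazan dissolved in DMSO and read at 540 nm. IC50 was the concentration giving 50% viability relative to vehicle.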

HCT-116 [6] = experiment: Induction of apoptosis in human HCT116 cells assessed as programmed cell death at 1 uM after 24 to 48 hrs using Annexin V-FITC staining by flow cytometry; type: functional, cell-based
In short: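 HCT116 cells were plated at 5×10^4 per well overnight, given 1 µM for 24–48 h at 37 °C, 5% CO2 (controls without drug), washed with cold saline and harvested. One aliquot was stained with Annexin V-FITC per the manufacturer and analysed by flow cytometry.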

Mel-Kor = experiment: Cytotoxicity against human Mel-Kor cells after 72 hrs by MTT assay; type: functional, cell-based; in short: as §1

| SMILES | IC50 (HCT-116 [1]) [nM] | IC50 (K562) [nM] | other results |
| --- | --- | --- | --- |
| c1ccc(Cn2cc([C+](c3cn(Cc4ccccc4)c4ccccc34)c3cn(Cc4ccccc4)c4ccccc34)c3ccccc32)cc1 | 15000 | 9300 | – |
| CCn1cc([C+](c2cn(CC)c3ccccc23)c2cn(CC)c3ccccc23)c2ccccc21 | 1300 | 200 | – |
| c1ccc2c([C+](c3c[nH]c4ccccc34)c3c[nH]c4ccccc34)c[nH]c2c1 | 2300 | 1600 | – |
| Cn1cc([C+](c2cn(C)c3ccccc23)c2cn(C)c3ccccc23)c2ccccc21 | 3200 | 3200 | – |
| CCCCCCn1cc([C+](c2cn(CCCCCC)c3ccccc23)c2cn(CCCCCC)c3ccccc23)c2ccccc21 | 300 | 74 | – |
| CCCCCn1cc([C+](c2cn(CCCCC)c3ccccc23)c2cn(CCCCC)c3ccccc23)c2ccccc21 | 150 | 50 | Activity (Jurkat): Active; Activity (SK-BR-3): Active; Activity (HCT-116 [2]): Active; Activity (SK-OV-3): Active; Activity (HCT-116 [3]): Active; Activity (MCF7): Active; Activity (Fem-X): Active; Activity (HCT-116 [4]): Active; Activity (HCT-116 [5]): Active; Activity (PBL): Non-toxic; Activity (HCT-116 [6]): Active; Activity (Mel-Kor): Active |
| CCCCCCCCCCn1cc([C+](c2cn(CCCCCCCCCC)c3ccccc23)c2cn(CCCCCCCCCC)c3ccccc23)c2ccccc21 | 16400 | 12400 | – |
| CCCn1cc([C+](c2cn(CCC)c3ccccc23)c2cn(CCC)c3ccccc23)c2ccccc21 | 1000 | 200 | – |
| CCCCn1cc([C+](c2cn(CCCC)c3ccccc23)c2cn(CCCC)c3ccccc23)c2ccccc21 | 300 | 90 | – |
